In ChEMBL document CHEMBL4364301 (Eur J Med Chem, 2019):

Assays:
Format in all cases: functional
[1] = tested on: DU-145; assay: Antiproliferative activity against human DU145 cells assessed as T/C value at 3.2 x 10^-3 uM incubated for 96 hrs by propidium iodide based 2D monolayer assay
Method in brief: (§1)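 After 24 h recovery, compound in medium or medium alone (control wells) was added at 10 half-log concentrations from 0.0032 to 100 µM, in triplicate, with at most 0.3% DMSO. After 96 h, wells were PBS-washed, stained with 7 µg/ml PI and 0.1% Triton X-100, and fluorescence read at 530/620 nm. IC50 came from a 4-parameter fit, geometric mean.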

[2] = tested on: LNCaP; assay: Antiproliferative activity against human LNCAP cells assessed as reduction in cell growth incubated for 96 hrs by propidium iodide based 2D monolayer assay; method in brief: as §1
[3] = tested on: VCaP; assay: Antiproliferative activity against human VCaP cells assessed as reduction in cell growth incubated for 96 hrs by propidium iodide based 2D monolayer assay
Method in brief: (§2)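 VCaP cells in RPMI 1640 with 10% FCS at 37 °C, 5% CO2, seeded 4,000–20,000 cells/well and left 24 h before dosing. Compounds from DMSO stocks were diluted in half-log steps in medium, 10 concentrations 0.0032–100 μM, triplicate wells, max 0.3% DMSO. After 96 h, cells were washed, stained with 7 μg/ml propidium iodide plus 0.1% Triton X-100 for 1–2 h at room temperature, and fluorescence read at ex 530/em 620 nm.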

[4] = tested on: CWR22R; assay: Antiproliferative activity against human 22Rv1 cells assessed as T/C value at 3.2 x 10^-3 uM incubated for 96 hrs by propidium iodide based 2D monolayer assay
Method in brief: (§3)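 Cells were kept in RPMI 1640 with 25 mM HEPES, 10% FCS and gentamicin at 37 °C under 5% CO2, and plated at 4,000-20,000 cells/well. After 24 h recovery, compound in medium or medium alone (control wells) was added at 10 half-log concentrations from 0.0032 to 100 µM, in triplicate, with at most 0.3% DMSO. After 96 h, wells were PBS-washed, stained with 7 µg/ml PI and 0.1% Triton X-100, and fluorescence read at 530/620 nm. IC50 came from a 4-parameter fit, geometric mean.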

[5] = tested on: CWR22R; assay: Antiproliferative activity against human 22Rv1 cells assessed as T/C value at 3.2 x 10^-2 uM incubated for 96 hrs by propidium iodide based 2D monolayer assay; method in brief: as §3
[6] = tested on: VCaP; assay: Antiproliferative activity against human VCaP cells assessed as T/C value at 3.2 x 10^-2 uM incubated for 96 hrs by propidium iodide based 2D monolayer assay; method in brief: as §2
[7] = tested on: CWR22R; assay: Antiproliferative activity against human 22Rv1 cells assessed as T/C value at 1 x 10^1 uM incubated for 96 hrs by propidium iodide based 2D monolayer assay; method in brief: as §3
[8] = tested on: CWR22R; assay: Antiproliferative activity against human 22Rv1 cells assessed as reduction in cell growth incubated for 96 hrs by propidium iodide based 2D monolayer assay; conditions: 22Rv1, 96 h; method in brief: as §1
[9] = tested on: CWR22R; assay: Antiproliferative activity against human 22Rv1 cells assessed as T/C value at 1 uM incubated for 96 hrs by propidium iodide based 2D monolayer assay; method in brief: as §3
[10] = tested on: VCaP; assay: Antiproliferative activity against human VCaP cells assessed as T/C value at 3.2 x 10^-3 uM incubated for 96 hrs by propidium iodide based 2D monolayer assay; method in brief: as §2
[11] = tested on: CWR22R; assay: Antiproliferative activity against human 22Rv1 cells assessed as T/C value at 1 x 10^2 uM incubated for 96 hrs by propidium iodide based 2D monolayer assay; method in brief: as §3
[12] = tested on: VCaP; assay: Antiproliferative activity against human VCaP cells assessed as T/C value at 1 x 10^1 uM incubated for 96 hrs by propidium iodide based 2D monolayer assay; method in brief: as §3
[13] = tested on: VCaP; assay: Antiproliferative activity against human VCaP cells assessed as T/C value at 3.2 x 10^1 uM incubated for 96 hrs by propidium iodide based 2D monolayer assay; method in brief: as §2
[14] = tested on: CWR22R; assay: Antiproliferative activity against human 22Rv1 cells assessed as T/C value at 1 x 10^-1 uM incubated for 96 hrs by propidium iodide based 2D monolayer assay; method in brief: as §3
[15] = tested on: CWR22R; assay: Antiproliferative activity against human 22Rv1 cells assessed as T/C value at 3.2 x 10^-1 uM incubated for 96 hrs by propidium iodide based 2D monolayer assay; method in brief: as §3
[16] = tested on: LNCaP; assay: Antiproliferative activity against human LNCAP cells assessed as T/C value at 1 x 10^-1 uM incubated for 96 hrs by propidium iodide based 2D monolayer assay; method in brief: as §3
[17] = tested on: DU-145; assay: Antiproliferative activity against human DU145 cells assessed as T/C value at 1 uM incubated for 96 hrs by propidium iodide based 2D monolayer assay; method in brief: as §1
[18] = tested on: DU-145; assay: Antiproliferative activity against human DU145 cells assessed as T/C value at 1 x 10^-2 uM incubated for 96 hrs by propidium iodide based 2D monolayer assay; method in brief: as §1
[19] = tested on: VCaP; assay: Antiproliferative activity against human VCaP cells assessed as T/C value at 1 x 10^2 uM incubated for 96 hrs by propidium iodide based 2D monolayer assay; method in brief: as §3
[20] = tested on: CWR22R; assay: Antiproliferative activity against human 22Rv1 cells assessed as T/C value at 3.2 uM incubated for 96 hrs by propidium iodide based 2D monolayer assay; method in brief: as §3
[21] = tested on: VCaP; assay: Antiproliferative activity against human VCaP cells assessed as T/C value at 3.2 x 10^-1 uM incubated for 96 hrs by propidium iodide based 2D monolayer assay; method in brief: as §2
[22] = tested on: DU-145; assay: Antiproliferative activity against human DU145 cells assessed as reduction in cell growth incubated for 96 hrs by propidium iodide based 2D monolayer assay; conditions: DU-145, 96 h; method in brief: as §1
[23] = tested on: LNCaP; assay: Antiproliferative activity against human LNCAP cells assessed as T/C value at 3.2 x 10^-2 uM incubated for 96 hrs by propidium iodide based 2D monolayer assay; method in brief: as §3
[24] = tested on: LNCaP; assay: Antiproliferative activity against human LNCAP cells assessed as T/C value at 3.2 x 10^1 uM incubated for 96 hrs by propidium iodide based 2D monolayer assay; method in brief: as §3
[25] = tested on: DU-145; assay: Antiproliferative activity against human DU145 cells assessed as T/C value at 3.2 x 10^-2 uM incubated for 96 hrs by propidium iodide based 2D monolayer assay; method in brief: as §1
[26] = tested on: LNCaP; assay: Antiproliferative activity against human LNCAP cells assessed as T/C value at 3.2 x 10^-1 uM incubated for 96 hrs by propidium iodide based 2D monolayer assay; method in brief: as §3
[27] = tested on: VCaP; assay: Antiproliferative activity against human VCaP cells assessed as T/C value at 1 x 10^-1 uM incubated for 96 hrs by propidium iodide based 2D monolayer assay; method in brief: as §3
[28] = tested on: CWR22R; assay: Antiproliferative activity against human 22Rv1 cells assessed as T/C value at 1 x 10^-2 uM incubated for 96 hrs by propidium iodide based 2D monolayer assay; method in brief: as §3
[29] = tested on: LNCaP; assay: Antiproliferative activity against human LNCAP cells assessed as T/C value at 3.2 uM incubated for 96 hrs by propidium iodide based 2D monolayer assay; method in brief: as §3
[30] = tested on: DU-145; assay: Antiproliferative activity against human DU145 cells assessed as T/C value at 3.2 uM incubated for 96 hrs by propidium iodide based 2D monolayer assay; method in brief: as §3
[31] = tested on: LNCaP; assay: Antiproliferative activity against human LNCAP cells assessed as T/C value at 3.2 x 10^-3 uM incubated for 96 hrs by propidium iodide based 2D monolayer assay; method in brief: as §3

| SMILES | T/C [1] | IC50 [2] [µM] | IC50 [3] [µM] | T/C [4] | T/C [5] | T/C [6] | T/C [7] | IC50 [8] [µM] | T/C [9] | T/C [10] | T/C [11] | T/C [12] | T/C [13] | T/C [14] | T/C [15] | T/C [16] | T/C [17] | T/C [18] | T/C [19] | T/C [20] | other results |
| --- | --- | --- | --- | --- | --- | --- | --- | --- | --- | --- | --- | --- | --- | --- | --- | --- | --- | --- | --- | --- | --- |
| CC(O)(COc1ccc(S(F)(F)(F)(F)F)cc1)C(=O)Nc1cc(C(F)(F)F)cc(C(F)(F)F)c1 (racemic) | 103% | 1.9 | 2.4 | 102% | 105% | 96% | 13% | 3.2 | 109% | 105% | 4% | 21% | 4% | 106% | 110% | 100% | 117% | 104% | 6% | 52% | IC70 [2]: 2.45 µM; IC70 [3]: 3.22 µM; IC70 [8]: 4.07 µM; T/C [21]: 91%; IC50 [22]: 6.5 µM; IC70 [22]: 7.99 µM; T/C [23]: 99%; T/C [24]: 2%; T/C [25]: 106%; T/C [26]: 97%; T/C [27]: 107%; T/C [28]: 106%; T/C [29]: 15%; T/C [30]: 104%; T/C [31]: 92% |
| CC(O)(COc1cc(C(F)(F)F)cc(C(F)(F)F)c1)C(=O)Nc1cccc(S(F)(F)(F)(F)F)c1 (racemic) | 107% | 2.8 | 2.8 | 104% | 110% | 87% | 13% | 6.5 | 102% | 97% | 2% | 37% | 4% | 106% | 105% | 76% | 123% | 104% | 7% | 102% | IC70 [2]: 3 µM; IC70 [3]: 3.24 µM; IC70 [8]: 7.75 µM; T/C [21]: 91%; IC50 [22]: 9.3 µM; IC70 [22]: 9.59 µM; T/C [23]: 74%; T/C [24]: 1%; T/C [25]: 114%; T/C [26]: 67%; T/C [27]: 78%; T/C [28]: 105%; T/C [29]: 17%; T/C [30]: 115%; T/C [31]: 89% |
| CC(O)(COc1cc(C(F)(F)F)cc(C(F)(F)F)c1)C(=O)Nc1ccc(S(F)(F)(F)(F)F)cc1 (racemic) | 102% | 2.3 | 2.6 | 106% | 99% | 95% | 16% | 7 | 108% | 101% | 4% | 23% | 6% | 104% | 109% | 99% | 118% | 103% | 5% | 103% | IC70 [2]: 2.97 µM; IC70 [3]: 4.53 µM; IC70 [8]: 8.27 µM; T/C [21]: 87%; IC50 [22]: 8.6 µM; IC70 [22]: 9.21 µM; T/C [23]: 100%; T/C [24]: 2%; T/C [25]: 105%; T/C [26]: 93%; T/C [27]: 99%; T/C [28]: 99%; T/C [29]: 26%; T/C [30]: 117%; T/C [31]: 90% |
| CC(O)(COc1ccccc1C(F)(F)F)C(=O)Nc1ccc(S(F)(F)(F)(F)F)cc1 (racemic) | 102 - 112% | 1.2 | 3.1 | 101 - 106% | 100 - 108% | 87 - 93% | 1 - 6% | 1.4 | 9 - 81% | 97 - 98% | 1 - 2% | 11 - 28% | 3 - 11% | 93 - 107% | 69 - 110% | 83 - 84% | 88 - 127% | 103 - 119% | 5 - 10% | 2 - 9% | T/C [21]: 73 - 91%; IC50 [22]: 7.1 µM; T/C [23]: 88 - 94%; T/C [24]: 1%; T/C [25]: 108 - 125%; T/C [26]: 83 - 84%; T/C [27]: 75 - 96%; T/C [28]: 99 - 104%; T/C [29]: 2 - 7%; T/C [30]: 15 - 117%; T/C [31]: 91 - 100% |
